Results reported in ChEMBL document CHEMBL4689842, “EUbOPEN Chemogenomics Library wave 1” (2021).

Tested on: U2OS
Assay: Multiplex assay against U2OS
Assay type: toxicity, cell-based
Details: human
Outline: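 Values for tubulin, mitochondrial-mass and membrane-permeability phenotypes are per cents of cells with healthy nuclei. These cells were identified by CellPathfinder machine-learning gating of live cells that had been stained at seeding with Hoechst33342, BioTracker Green Microtubule Cytoskeleton Dye, MitoTracker Red and Annexin V Alexa Fluor 680 and imaged on a CQ1 microscope at 37°C and 5% CO2 after compound addition. The gating first set Hoechst high-intensity objects apart from normal cells, then split normal cells into healthy, pyknosed or fragmented nuclei, and pyknosed cells into mitotic or apoptotic.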

[1] = 12 h, 1 µM, compound concentration 1 uM, replicate 1
[2] = 12 h, 1 µM, compound concentration 1 uM, replicate 2
[3] = 12 h, 10 µM, compound concentration 10 uM, replicate 1
[4] = 12 h, 10 µM, compound concentration 10 uM, replicate 2
[5] = 24 h, 1 µM, compound concentration 1 uM, replicate 1
[6] = 24 h, 1 µM, compound concentration 1 uM, replicate 2
[7] = 24 h, 10 µM, compound concentration 10 uM, replicate 1
[8] = 24 h, 10 µM, compound concentration 10 uM, replicate 2

Compound: COc1ccc(-c2ccc3c(N4CCOCC4)nc(N4C[C@@H](C)O[C@@H](C)C4)nc3n2)cc1CO [Ku-0063794]
- Population Apoptotic (%) [1]: 36%
- Population Fragmented Nuclei (%) [1]: 7%
- Population Healthy Nuclei (%) [1]: 87%
- Population Hoechst High Intensity Objects (%) [1]: 0%
- Population Membrane Permeable-Phenotype (%) [1]: 8%
- Population Mitochondria Different-Phenotype (%) [1]: 19%
- Population Mitotic Cells (%) [1]: 63%
- Population Normal (%) [1]: 99%
- Population Pyknosed Nuclei (%) [1]: 5%
- Population Tubulin-Different-Phenotype (%) [1]: 22%
- Total Cell Count [1]: 158
- Population Apoptotic (%) [2]: 62%
- Population Fragmented Nuclei (%) [2]: 11%
- Population Healthy Nuclei (%) [2]: 83%
- Population Hoechst High Intensity Objects (%) [2]: 7%
- Population Membrane Permeable-Phenotype (%) [2]: 4%
- Population Mitochondria Different-Phenotype (%) [2]: 20%
- Population Mitotic Cells (%) [2]: 37%
- Population Normal (%) [2]: 92%
- Population Tubulin-Different-Phenotype (%) [2]: 30%
- Total Cell Count [2]: 91
- Population Apoptotic (%) [3]: 69%
- Population Fragmented Nuclei (%) [3]: 34%
- Population Healthy Nuclei (%) [3]: 61%
- Population Hoechst High Intensity Objects (%) [3]: 31%
- Population Membrane Permeable-Phenotype (%) [3]: 20%
- Population Mitochondria Different-Phenotype (%) [3]: 6%
- Population Mitotic Cells (%) [3]: 30%
- Population Normal (%) [3]: 68%
- Population Pyknosed Nuclei (%) [3]: 4%
- Population Tubulin-Different-Phenotype (%) [3]: 11%
- Total Cell Count [3]: 221
- Population Apoptotic (%) [4]: 33%
- Population Fragmented Nuclei (%) [4]: 37%
- Population Healthy Nuclei (%) [4]: 57%
- Population Hoechst High Intensity Objects (%) [4]: 37%
- Population Membrane Permeable-Phenotype (%) [4]: 8%
- Population Mitochondria Different-Phenotype (%) [4]: 11%
- Population Mitotic Cells (%) [4]: 66%
- Population Normal (%) [4]: 62%
- Total Cell Count [4]: 164
- Population Apoptotic (%) [5]: 46%
- Population Fragmented Nuclei (%) [5]: 7%
- Population Healthy Nuclei (%) [5]: 88%
- Population Hoechst High Intensity Objects (%) [5]: 0%
- Population Membrane Permeable-Phenotype (%) [5]: 6%
- Population Mitochondria Different-Phenotype (%) [5]: 19%
- Population Mitotic Cells (%) [5]: 53%
- Population Normal (%) [5]: 99%
- Population Pyknosed Nuclei (%) [5]: 4%
- Population Tubulin-Different-Phenotype (%) [5]: 22%
- Total Cell Count [5]: 173
- Population Apoptotic (%) [6]: 16%
- Population Fragmented Nuclei (%) [6]: 10%
- Population Healthy Nuclei (%) [6]: 86%
- Population Hoechst High Intensity Objects (%) [6]: 7%
- Population Membrane Permeable-Phenotype (%) [6]: 7%
- Population Mitochondria Different-Phenotype (%) [6]: 34%
- Population Mitotic Cells (%) [6]: 83%
- Population Normal (%) [6]: 92%
- Population Pyknosed Nuclei (%) [6]: 3%
- Population Tubulin-Different-Phenotype (%) [6]: 31%
- Total Cell Count [6]: 93
- Population Apoptotic (%) [7]: 60%
- Population Fragmented Nuclei (%) [7]: 31%
- Population Healthy Nuclei (%) [7]: 63%
- Population Hoechst High Intensity Objects (%) [7]: 35%
- Population Membrane Permeable-Phenotype (%) [7]: 15%
- Population Mitochondria Different-Phenotype (%) [7]: 4%
- Population Mitotic Cells (%) [7]: 40%
- Population Normal (%) [7]: 64%
- Population Pyknosed Nuclei (%) [7]: 4%
- Population Tubulin-Different-Phenotype (%) [7]: 9%
- Total Cell Count [7]: 298
- Population Apoptotic (%) [8]: 31%
- Population Fragmented Nuclei (%) [8]: 39%
- Population Healthy Nuclei (%) [8]: 53%
- Population Hoechst High Intensity Objects (%) [8]: 38%
- Population Membrane Permeable-Phenotype (%) [8]: 7%
- Population Mitochondria Different-Phenotype (%) [8]: 9%
- Population Mitotic Cells (%) [8]: 68%
- Population Normal (%) [8]: 61%
- Population Pyknosed Nuclei (%) [8]: 6%
- Population Tubulin-Different-Phenotype (%) [8]: 7%
- Total Cell Count [8]: 197
